Bioassay records from PubChem BioAssay.
Hits are enriched below; roughly 4.3% of the tested compounds scored in any of these assays.
FLuc stim CS = firefly luciferase counter-screen for stimulation assays; P08659; ATPlite luciferase biochemical, luminescence, 10 min; 0 = ATP-free wells, 1 = DMSO control; activation factor at 10 µM; 200,000 tested, under 10 active;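 active means luciferase activation factor, scaled between plate controls, of at least 2 with compound at 10 µM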
Target sequence (P08659 whole entry, looked up): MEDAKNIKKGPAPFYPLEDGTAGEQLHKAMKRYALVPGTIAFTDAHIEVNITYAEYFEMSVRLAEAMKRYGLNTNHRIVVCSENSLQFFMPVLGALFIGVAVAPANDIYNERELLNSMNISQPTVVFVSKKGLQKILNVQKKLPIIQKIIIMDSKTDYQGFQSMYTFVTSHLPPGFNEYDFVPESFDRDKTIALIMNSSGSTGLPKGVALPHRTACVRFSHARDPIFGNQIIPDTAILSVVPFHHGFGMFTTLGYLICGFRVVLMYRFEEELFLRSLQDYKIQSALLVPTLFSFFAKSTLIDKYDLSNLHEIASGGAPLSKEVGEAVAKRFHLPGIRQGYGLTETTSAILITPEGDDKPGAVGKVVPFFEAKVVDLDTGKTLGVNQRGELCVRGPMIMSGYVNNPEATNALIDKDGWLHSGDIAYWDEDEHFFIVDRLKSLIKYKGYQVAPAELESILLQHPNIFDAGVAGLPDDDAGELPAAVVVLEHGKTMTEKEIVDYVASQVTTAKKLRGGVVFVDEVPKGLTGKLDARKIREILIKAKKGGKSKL
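Material: luciferase plus luciferin reagent, cell-free. Medium: PBS buffer for ATP. Also added: ATP substrate, dispensed from a 10.24 µM working solution in PBS. Doses: test compounds dosed from 2 mM stocks in 100% DMSO. Incubation: 10 min post-reagent at room temperature. Technique: light output (luminescence). Read-out basis: luminescence gain marking luciferase activators.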
FLuc inhib CS = inhibits firefly luciferase, flagging false hits in luciferase inhibition screens; inhibition, % at 10 µM; hit rate 1.5% among 200,000; P08659; ATPLite firefly luciferase biochemical luminescence, 10 min;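 active means inhibition above about 50% when tested at 10 µM, limit read from the data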
STAT1 activator = activators of IFN-gamma induced STAT1 signaling | activation (% of control), % at 5.5 µM | NIH 3T3 STAT1-luciferase reporter, luminescence; 100% = IFN-gamma alone, no compound | AID 932 | hit rate 2.6% among 200,000;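 active means activation above the screen-wide mean activation plus 3 SD, cut at about 130% in these data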;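 further: raw ratio to IFN-gamma control signal so 100% means no change and 0% no light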
NF-kB neuron act = NF-kB expression increase, human neuronal cells | NF-kB reporter expression; active compounds read high | fold change at 12.5 µM | hit rate 1.6% among 190,000 | AID 1239; in the data active means fold change above about 3.3
APP 5'UTR act = activates APP 5'UTR luciferase reporter; SH-SY5Y APP 5'UTR luciferase reporter, luminescence; zero percent = DMSO vehicle wells; activation, % at 2 µM; hit rate 1% among 190,000;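 active means activation above a set limit, based on mean plus 3 SD of controls, cut at about 140% in these data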
Active calls of the source: *; . = not tested or not shown.

SMILES | FLuc stim CS | FLuc inhib CS | STAT1 activator | NF-kB neuron act | APP 5'UTR act
COc1cccc(CN2CCC(C(=O)N3CCC(C)CC3)CC2)c1 | 1 | -0.4 | 105.8 | 1.07 | 14.6
CC1(C)CC(Cc2nc(=S)[nH][nH]2)C(=O)O1 (stereo unspecified) | 1 | -2.5 | 90.4 | 0.91 | 11.9
Cc1cc(OCC(=O)N(C)C2CCCCC2)cc(C)c1Cl | 1 | 3.2 | 117.7 | 1.97 | 22.5
Cc1cc(C(=O)CSc2nnc3ccccn23)c(C)n1-c1ccccc1 | 0.3 | 74.6* | 40.5 | 0.41 | -19.5
O=C(NC(=S)Nc1ccc(N2CCCCC2)cc1)c1ccco1 | 0.4 | 63.4* | 131.8* | 2.55 | 129.4
CC(C)(C)c1cc(NC(=O)c2cccc(S(=O)(=O)N3CCOCC3)c2)no1 | 1 | -4.5 | 95.9 | 0.96 | 10.3
CC(C)(C)OC(=O)CN1C(=O)C(Sc2n[nH]c(-c3ccccc3)n2)CCc2ccccc21 (stereo unspecified) | 1 | -4.8 | 86.3 | 1.24 | 4.5
Cc1[nH]c2ccc(C(=O)N3CCCCC3)cc2c1C | 0.9 | 7.2 | 145.4* | 4.17* | 139.8*
O=C(CCC1CCCCC1)Nc1ccccc1C(=O)N1CCOCC1 | 1 | -3.4 | 102.1 | 0.94 | -3.5
COc1cc(OC)cc(-c2nc3ccccc3s2)c1 | 0.8 | 23.3 | 123.5 | 2.12 | 65.3
CCN1CCN(C(=O)N2CCOCC2)CC1 | 1.1 | -6.9 | 98.9 | 0.99 | 16.4
COc1ccc2c(c1OC)C(=O)N(c1ccc(C)cc1)C2=O | 1 | 4.9 | 128.8* | 1.41 | -7.7
N/C(=N\OC(=O)C1CCCCC1)c1ccncc1 | 0.9 | 10.1 | 108.1 | 1.32 | -14.4
Cc1ccccc1-c1c(C)oc2cc(O)ccc2c1=O | 1 | 0.4 | 95.9 | 0.84 | -0.6
CC(C)(C)NC(=O)C[n+]1ccc(C(N)=O)cc1 | 1 | -3.1 | 92.0 | 6.24* | 5.8
O=C(Cn1cnc2cc(Cl)ccc2c1=O)Nc1ccc2c(c1)OCO2 | 1 | 2.0 | 105.1 | 1.34 | 3.9
O=c1[nH]c(-c2ccco2)nc2sc3c(c12)CCCC3 | 0.5 | 49.8 | 149.4* | 5.78* | 154.2*
O=C1CCC(=O)N1c1ccc(-c2nc3ccccc3s2)cc1 | 0.1 | 87.6* | 37.3 | 1.77 | 106.7
Cc1ccc(N=c2sc(C)c(C)n2C)cc1 | 1 | -1.3 | 133.3* | 1.95 | 46.4
CC1CCN(C(=O)CCc2nnc(-c3ccccc3)o2)CC1 | 1 | -2.8 | 135.4* | 2.48 | 41.8
O=C1N=C(N2CCN(c3ccccc3)CC2)S/C1=C\c1cn[nH]c1-c1ccccc1 | 1 | -2.0 | 100.5 | 0.41 | -37.7
CCOC(=O)c1ccc(CC2S/C(=C(\C#N)C(C)=O)NC2=O)cc1 (stereo unspecified) | 1 | 2.4 | 103.2 | 3.48* | -11.8
Nc1[nH]c(N=NC(=O)c2ccccc2O)c2ccccc12 | 0.1 | 85.4* | 103.5 | 2.29 | 65.8
COC(=O)c1ccc(N=NN2CCCCCC2)cc1 | 0.7 | 34.3 | 137.1* | 4.07* | 106.5
O=C(NCCCn1ccnc1)c1sc2cccc(F)c2c1Cl | 1 | -0.9 | 98.9 | 1 | 24.5
SMILES | FLuc stim CS | FLuc inhib CS | STAT1 activator | NF-kB neuron act | APP 5'UTR act
O=C(c1ccccc1)c1ccccc1C(=O)N1CCOCC1 | 1.1 | -9.8 | 92.6 | 1.06 | -23.7
Nc1nnc(SCc2ccc(Cl)cc2)s1 | 0.9 | 5.2 | 111.8 | 1.68 | 11.8
CCn1ncc(C(=O)Nc2cccc(Cl)c2)c1C | 0.8 | 17.1 | 143.5* | 2.39 | 86.2
COc1ccccc1/C=C/C(=O)Nc1cccc(C(C)=O)c1 | 0.8 | 17.0 | 108.7 | 1.04 | 26.0
Cc1ccc2nc(SCC(=O)N3CCOCC3)[nH]c2c1 | 1 | 3.1 | 131.7* | 2.6 | 80.3
O=C(NCc1cccnc1)C1COc2ccccc2O1 (stereo unspecified) | 1.1 | -9.5 | 109.1 | 1.01 | 0.6
CN1CCN(CCC(=O)Nc2ccc(F)c(F)c2)CC1 | 1.1 | -7.5 | 102.1 | 1.34 | 5.2
COc1ccc(-c2nc3ccccn3c2C=O)cc1 | 0.4 | 61.4* | 143.4* | 2.4 | 105.5
Cc1cc(C(=O)CSc2n[nH]c(N)n2)c(C)n1-c1ccccc1 | 0.4 | 58.7* | 115.2 | 2.23 | 72.8
Cc1[nH]n(-c2cccc(Cl)c2)c(=O)c1C=NCc1ccco1 | 0.3 | 65.2* | 128.5 | 6.74* | 144.6*
O=C(c1cccc([N+](=O)[O-])c1)N1CCOCC1 | 1.1 | -8.5 | 97.9 | 1.27 | 15.3
